Experimental data: BindingDB's records for doi:10.1016/j.bmc.2008.04.041 (The University of Tokushima, 2008)

How the values were obtained:
[1] = target: Matrix metalloproteinase-9 (Bos taurus, UniProt P52176); assay: Inhibition of bovine arterial endothelial cell MMP9
[2] = target: 72 kDa type IV collagenase (Homo sapiens, UniProt P08253); assay: Inhibition of human bowes melanoma cell MMP2
[3] = target: Vascular endothelial growth factor receptor 1 (Homo sapiens, UniProt P17948); assay: Inhibition of Flt1 expressed in mouse NIH3T3 cells by autoradiography
Sequence of Vascular endothelial growth factor receptor 1 (P17948 whole entry): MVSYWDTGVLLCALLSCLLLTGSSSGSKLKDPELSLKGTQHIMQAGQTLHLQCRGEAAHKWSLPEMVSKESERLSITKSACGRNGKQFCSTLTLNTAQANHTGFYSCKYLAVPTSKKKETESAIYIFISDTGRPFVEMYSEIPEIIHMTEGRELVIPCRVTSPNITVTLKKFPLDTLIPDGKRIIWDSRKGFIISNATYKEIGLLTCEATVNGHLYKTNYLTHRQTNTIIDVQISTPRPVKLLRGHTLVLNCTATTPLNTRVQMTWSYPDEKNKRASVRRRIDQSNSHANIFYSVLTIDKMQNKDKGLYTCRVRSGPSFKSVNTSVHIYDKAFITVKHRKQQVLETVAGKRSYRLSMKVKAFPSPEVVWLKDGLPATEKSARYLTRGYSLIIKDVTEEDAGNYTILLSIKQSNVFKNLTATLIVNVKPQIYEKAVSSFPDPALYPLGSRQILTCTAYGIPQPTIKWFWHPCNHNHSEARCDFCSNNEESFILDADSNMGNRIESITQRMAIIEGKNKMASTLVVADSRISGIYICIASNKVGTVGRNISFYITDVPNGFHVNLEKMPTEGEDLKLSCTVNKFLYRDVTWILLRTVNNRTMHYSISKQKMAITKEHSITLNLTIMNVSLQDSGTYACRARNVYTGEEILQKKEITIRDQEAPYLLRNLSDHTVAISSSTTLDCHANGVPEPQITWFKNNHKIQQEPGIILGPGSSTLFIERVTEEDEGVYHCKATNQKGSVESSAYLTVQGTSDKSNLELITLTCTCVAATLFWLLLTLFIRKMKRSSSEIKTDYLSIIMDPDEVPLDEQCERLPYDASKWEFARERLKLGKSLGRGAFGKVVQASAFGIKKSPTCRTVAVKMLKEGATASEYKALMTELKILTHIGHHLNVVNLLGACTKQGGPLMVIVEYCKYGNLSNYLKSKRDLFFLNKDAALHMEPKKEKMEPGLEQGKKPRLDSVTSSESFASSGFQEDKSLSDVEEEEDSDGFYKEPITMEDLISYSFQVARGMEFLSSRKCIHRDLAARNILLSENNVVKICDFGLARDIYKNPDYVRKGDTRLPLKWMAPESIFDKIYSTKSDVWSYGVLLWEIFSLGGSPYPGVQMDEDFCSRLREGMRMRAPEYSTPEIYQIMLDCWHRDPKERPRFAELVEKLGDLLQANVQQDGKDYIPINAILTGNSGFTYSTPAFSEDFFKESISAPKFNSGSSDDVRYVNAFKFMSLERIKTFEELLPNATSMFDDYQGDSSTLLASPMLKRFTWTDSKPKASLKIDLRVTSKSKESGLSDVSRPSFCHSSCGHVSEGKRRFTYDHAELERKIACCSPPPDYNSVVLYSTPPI

[4] = target: Epidermal growth factor receptor (Homo sapiens, UniProt P00533); assay: Inhibition of human A431 cell EGFRK assessed as 32P phosphorylation by scintillation counter
Sequence of Epidermal growth factor receptor (P00533 whole entry): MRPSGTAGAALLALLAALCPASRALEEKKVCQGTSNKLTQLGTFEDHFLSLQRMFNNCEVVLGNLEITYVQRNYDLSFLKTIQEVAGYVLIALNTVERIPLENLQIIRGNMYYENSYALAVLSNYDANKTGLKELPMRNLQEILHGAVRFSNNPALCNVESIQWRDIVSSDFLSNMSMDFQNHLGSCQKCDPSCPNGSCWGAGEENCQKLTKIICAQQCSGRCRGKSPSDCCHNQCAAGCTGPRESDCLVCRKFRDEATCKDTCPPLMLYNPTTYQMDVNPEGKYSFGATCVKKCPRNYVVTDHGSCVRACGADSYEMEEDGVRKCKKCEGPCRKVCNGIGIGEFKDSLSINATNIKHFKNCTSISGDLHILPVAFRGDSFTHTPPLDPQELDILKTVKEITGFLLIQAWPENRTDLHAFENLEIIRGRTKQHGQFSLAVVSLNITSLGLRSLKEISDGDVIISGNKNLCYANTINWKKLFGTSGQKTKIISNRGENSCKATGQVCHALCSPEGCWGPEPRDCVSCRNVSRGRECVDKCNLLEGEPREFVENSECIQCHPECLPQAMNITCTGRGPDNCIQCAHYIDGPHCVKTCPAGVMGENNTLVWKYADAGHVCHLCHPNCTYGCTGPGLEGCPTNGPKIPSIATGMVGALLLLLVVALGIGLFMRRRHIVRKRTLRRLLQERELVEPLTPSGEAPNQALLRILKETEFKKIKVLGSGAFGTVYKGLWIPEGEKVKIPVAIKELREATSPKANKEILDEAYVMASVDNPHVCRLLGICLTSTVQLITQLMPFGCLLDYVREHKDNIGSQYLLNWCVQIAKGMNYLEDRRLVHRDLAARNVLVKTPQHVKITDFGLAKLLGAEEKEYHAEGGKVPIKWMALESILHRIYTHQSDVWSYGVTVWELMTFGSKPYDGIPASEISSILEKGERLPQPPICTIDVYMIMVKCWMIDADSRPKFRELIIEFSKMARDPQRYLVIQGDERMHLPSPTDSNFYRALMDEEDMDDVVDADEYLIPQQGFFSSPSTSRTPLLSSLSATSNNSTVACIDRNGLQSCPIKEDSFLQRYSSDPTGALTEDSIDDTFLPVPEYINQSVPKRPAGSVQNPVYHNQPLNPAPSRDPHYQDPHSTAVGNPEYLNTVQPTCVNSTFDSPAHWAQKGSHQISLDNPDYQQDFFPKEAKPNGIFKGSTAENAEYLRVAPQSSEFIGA
How it was run: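 Solubilized A431 cell lysate, debris removed, incubated with or without EGF for 30 min at 25 °C. Reaction started with [γ-³²P]ATP, 10 min at 0 °C. After stopping and washing, receptor phosphorylation measured as ³²P by scintillation counting.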

Sequence of Matrix metalloproteinase-9 (P52176 whole entry): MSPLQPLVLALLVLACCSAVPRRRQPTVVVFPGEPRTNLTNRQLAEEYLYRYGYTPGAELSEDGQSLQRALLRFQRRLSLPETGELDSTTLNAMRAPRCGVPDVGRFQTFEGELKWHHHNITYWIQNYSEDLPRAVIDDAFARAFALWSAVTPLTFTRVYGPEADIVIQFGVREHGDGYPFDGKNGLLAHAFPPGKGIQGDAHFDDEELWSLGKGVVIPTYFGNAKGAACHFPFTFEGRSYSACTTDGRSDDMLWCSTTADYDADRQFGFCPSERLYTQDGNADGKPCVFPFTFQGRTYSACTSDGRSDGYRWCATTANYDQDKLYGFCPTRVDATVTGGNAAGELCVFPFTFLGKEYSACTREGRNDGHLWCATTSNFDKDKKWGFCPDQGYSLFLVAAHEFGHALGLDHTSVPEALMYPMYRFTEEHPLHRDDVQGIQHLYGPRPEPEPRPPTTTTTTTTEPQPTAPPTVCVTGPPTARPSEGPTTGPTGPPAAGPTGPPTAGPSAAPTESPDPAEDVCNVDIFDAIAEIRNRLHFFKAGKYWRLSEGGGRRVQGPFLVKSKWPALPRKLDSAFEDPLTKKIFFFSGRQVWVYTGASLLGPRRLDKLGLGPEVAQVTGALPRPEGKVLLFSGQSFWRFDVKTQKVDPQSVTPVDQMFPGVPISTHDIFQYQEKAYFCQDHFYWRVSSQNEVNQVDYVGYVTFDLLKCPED
Sequence of 72 kDa type IV collagenase (P08253 whole entry): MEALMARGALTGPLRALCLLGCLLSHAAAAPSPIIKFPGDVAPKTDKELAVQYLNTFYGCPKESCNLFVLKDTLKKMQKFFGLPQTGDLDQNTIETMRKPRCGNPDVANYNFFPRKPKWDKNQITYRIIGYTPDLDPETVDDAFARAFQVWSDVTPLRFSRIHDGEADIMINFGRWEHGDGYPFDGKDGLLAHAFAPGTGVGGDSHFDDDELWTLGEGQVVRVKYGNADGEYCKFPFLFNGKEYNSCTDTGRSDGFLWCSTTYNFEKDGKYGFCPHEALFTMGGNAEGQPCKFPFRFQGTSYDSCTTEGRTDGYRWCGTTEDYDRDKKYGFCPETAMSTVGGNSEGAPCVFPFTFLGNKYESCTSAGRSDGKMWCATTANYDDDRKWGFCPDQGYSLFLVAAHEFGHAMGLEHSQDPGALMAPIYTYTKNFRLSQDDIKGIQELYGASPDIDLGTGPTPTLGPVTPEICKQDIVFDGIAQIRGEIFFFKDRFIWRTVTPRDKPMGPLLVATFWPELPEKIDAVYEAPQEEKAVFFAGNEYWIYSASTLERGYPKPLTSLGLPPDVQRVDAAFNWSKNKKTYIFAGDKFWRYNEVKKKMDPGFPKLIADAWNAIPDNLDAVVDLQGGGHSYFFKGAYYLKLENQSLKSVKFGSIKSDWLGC

Row | SMILES | IC50 [1] | IC50 [2] | IC50 [3] | IC50 [4]
1 | COC[C@@H](Cn1ccnc1[N+](=O)[O-])OC(=O)c1ccc(NC=C2C(=O)C=CC2=O)cc1 | 53 µM | 24 µM | 23.4 µM | 
2 | CC(C)(C)c1ccc(OC[C@@H](Cn2ccnc2[N+](=O)[O-])OC(=O)c2ccc(NC=C3C(=O)C=CC3=O)cc2)cc1 [TX-2036] | 67 µM |  | 18.4 µM | 1.8 µM
3 | CC(C)(C)c1ccc(OC[C@H](Cn2ccnc2[N+](=O)[O-])OC(=O)c2ccc(NC=C3C(=O)C=CC3=O)cc2)cc1 [TX-2037] | 103 µM | 183 µM | 184 µM | 18.4 µM
4 | COC[C@H](Cn1ccnc1[N+](=O)[O-])OC(=O)c1ccc(NC=C2C(=O)C=CC2=O)cc1 [TX-2044] |  |  |  | 23 µM
5 | COC[C@@H](Cn1ccnc1[N+](=O)[O-])OC(=O)c1ccc(NC(=O)C(F)(F)F)cc1 [TX-2045] | > 240 µM | > 240 µM |  | 
6 | COC[C@H](Cn1ccnc1[N+](=O)[O-])OC(=O)c1ccc(NC(=O)C(F)(F)F)cc1 [TX-2046] | > 240 µM | > 240 µM |  | 
